Results reported in ChEMBL document CHEMBL4422642, “Antiproliferative and Antimigratory Effects of a Novel YAP-TEAD Interaction Inhibitor Identified Using in Silico Molecular Docking” (J Med Chem, 2019).
The source made the active and inactive calls. No cut-off for these calls is given here.

Columns and labels:
HeLa [1] = assay: Inhibition of TEAD in human HeLa cells assessed as reduction in CCN1 m-RNA expression incubated for 2 hrs followed by compound wash out and re-treatment for 4 hrs by NanoGlo assay; format: cell-based
[2] = Inhibition of TEAD in rat VSMC assessed as reduction in CCN1 m-RNA expression incubated for 2 hrs followed by compound wash out and re-treatment for 4 hrs by NanoGlo assay
[3] = Inhibition of TEAD in rat VSMC assessed as reduction in CTGF m-RNA expression incubated for 2 hrs followed by compound wash out and re-treatment for 4 hrs by NanoGlo assay
VSMC [4] = assay: Antimigratory activity in rat VSMC incubated for overnight followed by media replacement and measured every hour for 24 hrs by phase contrast microscopic analysis; format: functional, cell-based
In short: (§1)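 IncuCyte real-time scratch wound assay. Cells were seeded in 96-well plates and grown 36 h, then pretreated overnight with compound. Wells were scratched and the medium was replaced with compound-containing medium. Phase-contrast images of the wound were taken hourly for 24 h and relative wound confluence was calculated; n = 4.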

[5] = Inhibition of TEAD (unknown origin) expressed in human HeLa cells after 6 hrs by nanoluciferase reporter gene assay; format: cell-based
In short: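 HeLa cells stably transduced with a lentiviral 8×TEAD-element secreted nanoluciferase reporter were seeded at 2 × 10^4 cells/well and grown 48 h. They were washed and treated with compound for 2 h, washed again and re-treated for 4 h. Secreted nanoluciferase in the conditioned medium was assayed with NanoGlo; n = 3.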

HeLa [6] = assay: Cytotoxicity against human HeLa cells assessed as reduction in cell viability by measuring ethidium homodimer-1 uptake at 20 uM preincubated for 10 mins followed by ethidium homodimer-1 addition measured after 10 mins by fluorescence assay; format: cell-based
In short: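 Live/dead cell viability assay in HeLa cells. Maximum death was set by treating cells 10 min with 0.1% Triton-X, then 10 min with 0.4 μM ethidium homodimer-1. Fluorescence was read on a plate reader.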

[7] = molecular target: T1, Transcriptional enhancer factor TEF-1 (Homo sapiens, UniProt P28347); assay: Binding affinity to TEAD1 (194 to 411 residues) (unknown origin) by ITC assay
In short: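 Isothermal titration calorimetry with purified recombinant TEAD1 (residues 194–411). The GST tag was removed by PreScission protease cleavage at 4 °C for 18 h, glutathione was removed by dialysis against PBS, and free GST was removed with glutathione resin.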

[8] = molecular target: T1, Transcriptional enhancer factor TEF-1; assay: Binding affinity to TEAD1 (194 to 411 residues) (unknown origin) by NMR analysis
In short: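 STD NMR at 700 MHz in PBS pH 7.4 containing 60% D2O, with about 20 μM TEAD1 and 2 mM compound. Saturation time 7 s; on-resonance 0.85 ppm, off-resonance −28 ppm; eight scans. Blank runs without protein or ligand were included.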

[9] = molecular target: T1, Transcriptional enhancer factor TEF-1; assay: Inhibition of Gal4-fused TEAD1 (unknown origin) interaction with YAP expressed in human HeLa cells assessed as basal transcriptional activity level up to 100 uM after 6 hrs by nanoluciferase reporter gene assay; format: cell-based
[10] = molecular target: T2, Transcriptional enhancer factor TEF-4 (Homo sapiens, UniProt Q15562); assay: Inhibition of Gal4-fused TEAD2 (unknown origin) interaction with YAP expressed in human HeLa cells assessed as basal transcriptional activity level up to 100 uM after 6 hrs by nanoluciferase reporter gene assay; format: cell-based
[11] = molecular target: T3, Transcriptional enhancer factor TEF-5 (Homo sapiens, UniProt Q99594); assay: Inhibition of Gal4-fused TEAD3 (unknown origin) interaction with YAP expressed in human HeLa cells assessed as basal transcriptional activity level up to 100 uM after 6 hrs by nanoluciferase reporter gene assay; format: cell-based
[12] = molecular target: Transcriptional enhancer factor TEF-3 (Homo sapiens, UniProt Q15561); assay: Inhibition of Gal4-fused TEAD4 (unknown origin) interaction with YAP expressed in human HeLa cells assessed as basal transcriptional activity level up to 100 uM after 6 hrs by nanoluciferase reporter gene assay; format: cell-based
[13] = molecular target: T2, Transcriptional enhancer factor TEF-4; assay: Inhibition of Gal4-fused TEAD2 (unknown origin) interaction with YAP expressed in human HeLa cells assessed as basal transcriptional activity level after 6 hrs by nanoluciferase reporter gene assay; format: cell-based
[14] = molecular target: T3, Transcriptional enhancer factor TEF-5; assay: Inhibition of Gal4-fused TEAD3 (unknown origin) interaction with YAP expressed in human HeLa cells assessed as basal transcriptional activity level after 6 hrs by nanoluciferase reporter gene assay; format: cell-based
HeLa [15] = assay: Inhibition of TNT1 m-RNA expression in human HeLa cells incubated for 2 hrs followed by compound wash out and re-treatment for 4 hrs by NanoGlo assay; format: functional, cell-based
HeLa [16] = assay: Antimigratory activity in human HeLa cells at 40 to 80 uM incubated for overnight followed by media replacement and measured every hour for 24 hrs by phase contrast microscopic analysis; format: functional, cell-based; in short: as §1
[17] = (§2) Inhibition of TEAD (unknown origin) expressed in rat VSMC after 6 hrs by nanoluciferase reporter gene assay
In short: (§3)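 Rat aortic VSMCs stably transduced with the 8×TEAD secreted nanoluciferase reporter were treated with compound over a concentration range for 6 h. Conditioned medium was assayed for nanoluciferase activity.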

Rattus norvegicus [18] = species on record: Rattus norvegicus; assay: as §2; in short: as §3
Rattus norvegicus [19] = species on record: Rattus norvegicus; assay: Inhibition of TEAD in rat VSMC assessed as reduction in PAI1 m-RNA expression at 60 uM by RT-qPCR analysis
In short: (§4)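 Rat aortic VSMCs (male Sprague-Dawley, 10% FCS/DMEM) were treated with 60 μM compound for 6 h; n = 3. Total RNA was reverse-transcribed with random primers and quantified by SYBR Green qPCR. Data were normalized to nonstimulated controls.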

Rattus norvegicus [20] = species on record: Rattus norvegicus; assay: Inhibition of TEAD in rat VSMC assessed as reduction in THBS m-RNA expression at 60 uM by RT-qPCR analysis; in short: as §4
Rattus norvegicus [21] = species on record: Rattus norvegicus; assay: Inhibition of TEAD in rat VSMC assessed as reduction in MAYDM m-RNA expression at 60 uM by RT-qPCR analysis; in short: as §4
Rattus norvegicus [22] = species on record: Rattus norvegicus; assay: Inhibition of TEAD in rat VSMC assessed as reduction in MYOC m-RNA expression at 60 uM by RT-qPCR analysis; in short: as §4
Rattus norvegicus [23] = species on record: Rattus norvegicus; assay: Inhibition of TEAD in rat VSMC assessed as reduction in CCN1 m-RNA expression at 60 uM by RT-qPCR analysis; in short: as §4
VSMC [24] = assay: Inhibition of PGK1 m-RNA expression in rat VSMC at 60 uM by RT-qPCR analysis; format: functional, cell-based; in short: as §4
VSMC [25] = assay: Inhibition of TBP m-RNA expression in rat VSMC at 60 uM by RT-qPCR analysis; format: functional, cell-based; in short: as §4
VSMC [26] = assay: Inhibition of 36B4 m-RNA expression in rat VSMC at 60 uM by RT-qPCR analysis; format: functional, cell-based; in short: as §4
Rattus norvegicus [27] = species on record: Rattus norvegicus; assay: Inhibition of TEAD in rat VSMC assessed as reduction in CTGF m-RNA expression at 60 uM by RT-qPCR analysis; in short: as §4
MCF7 = assay: Antiproliferative activity against human MCF7 assessed as reduction in EdU incorporation up to 40 uM after 24 hrs by Hoechst 33342 staining-based fluorescence assay; format: functional, cell-based
Rattus norvegicus [28] = species on record: Rattus norvegicus; assay: Inhibition of TEAD in rat VSMC assessed as reduction in CCN1 protein expression up to 60 uM by Western blot analysis
In short: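 VSMCs were treated with compound over a concentration range for 16 h; n = 4. CCN1 protein in total cell lysates was measured by Western blot with GAPDH probed alongside.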

T1 sequence (P28347 whole entry, the tested form may be a part): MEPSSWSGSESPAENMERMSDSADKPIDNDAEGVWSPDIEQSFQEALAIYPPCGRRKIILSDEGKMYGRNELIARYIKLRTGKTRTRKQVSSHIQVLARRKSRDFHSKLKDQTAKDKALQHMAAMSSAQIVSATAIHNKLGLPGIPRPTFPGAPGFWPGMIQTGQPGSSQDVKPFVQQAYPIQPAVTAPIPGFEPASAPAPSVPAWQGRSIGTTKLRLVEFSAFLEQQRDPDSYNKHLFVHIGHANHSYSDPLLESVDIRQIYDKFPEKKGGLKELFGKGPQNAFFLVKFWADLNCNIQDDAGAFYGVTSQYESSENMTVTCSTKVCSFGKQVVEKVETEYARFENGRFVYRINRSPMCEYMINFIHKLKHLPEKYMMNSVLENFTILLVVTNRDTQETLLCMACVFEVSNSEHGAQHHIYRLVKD
T2 sequence (Q15562 whole entry, the tested form may be a part): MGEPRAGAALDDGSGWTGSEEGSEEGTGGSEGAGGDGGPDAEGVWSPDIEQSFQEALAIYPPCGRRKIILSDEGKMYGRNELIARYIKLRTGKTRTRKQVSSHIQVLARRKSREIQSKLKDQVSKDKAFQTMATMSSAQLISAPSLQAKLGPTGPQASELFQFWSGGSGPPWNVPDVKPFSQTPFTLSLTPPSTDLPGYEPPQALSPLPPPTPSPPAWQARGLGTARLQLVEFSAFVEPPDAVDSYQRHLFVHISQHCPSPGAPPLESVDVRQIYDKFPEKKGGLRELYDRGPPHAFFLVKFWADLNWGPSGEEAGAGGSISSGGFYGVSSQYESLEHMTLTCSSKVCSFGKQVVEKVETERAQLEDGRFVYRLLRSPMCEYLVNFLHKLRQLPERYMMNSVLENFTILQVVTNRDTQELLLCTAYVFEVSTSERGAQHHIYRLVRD
T3 sequence (Q99594 whole entry, the tested form may be a part): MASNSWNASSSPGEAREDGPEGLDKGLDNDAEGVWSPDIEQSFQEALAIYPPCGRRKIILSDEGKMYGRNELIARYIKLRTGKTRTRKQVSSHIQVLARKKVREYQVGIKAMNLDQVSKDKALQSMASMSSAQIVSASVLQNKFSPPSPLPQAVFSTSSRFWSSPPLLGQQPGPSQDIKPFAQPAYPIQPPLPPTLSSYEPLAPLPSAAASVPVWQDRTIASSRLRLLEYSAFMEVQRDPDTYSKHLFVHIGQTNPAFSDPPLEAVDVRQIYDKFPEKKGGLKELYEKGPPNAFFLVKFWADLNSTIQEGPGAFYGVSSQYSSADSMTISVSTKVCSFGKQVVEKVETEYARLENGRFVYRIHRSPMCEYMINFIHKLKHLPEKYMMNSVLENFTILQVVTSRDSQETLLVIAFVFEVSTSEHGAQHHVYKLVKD
Chain of Transcriptional enhancer factor TEF-3 (Q15561 whole entry, the tested form may be a part): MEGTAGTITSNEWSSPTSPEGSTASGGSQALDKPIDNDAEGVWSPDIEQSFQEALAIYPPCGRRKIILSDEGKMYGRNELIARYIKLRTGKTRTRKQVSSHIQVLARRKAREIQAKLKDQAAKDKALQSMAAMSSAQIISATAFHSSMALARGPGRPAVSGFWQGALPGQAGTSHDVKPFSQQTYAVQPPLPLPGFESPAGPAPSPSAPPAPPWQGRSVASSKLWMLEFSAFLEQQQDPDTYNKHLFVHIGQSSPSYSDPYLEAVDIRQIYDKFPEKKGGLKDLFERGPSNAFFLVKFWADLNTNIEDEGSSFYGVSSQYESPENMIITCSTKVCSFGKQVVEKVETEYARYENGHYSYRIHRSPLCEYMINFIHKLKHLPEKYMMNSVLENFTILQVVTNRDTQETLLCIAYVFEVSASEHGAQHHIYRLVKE

Question: Which inhibition (HeLa [1]) does the source give for Cc1ccc2c(c1)c1c3n2CCNC3CCC1 (centres undefined) [PIRLINDOLE] here?
Answer: Dose-dependent effect

Question: And the EC50 [2]?
Answer: 48 µM

Question: What about the EC50 [3] of the same molecule?
Answer: 58 µM

Question: And the Activity (VSMC [4])?
Answer: Dose-dependent effect

Question: What about the IC50 [5] of the same molecule?
Answer: 70 µM

Question: And the Activity (HeLa [6])?
Answer: Non-Toxic

Question: What about the Kd [7] of the same molecule?
Answer: 12 µM

Question: What about the Activity [8] of the same molecule?
Answer: Active

Question: And the inhibition [9]?
Answer: Active

Question: What about the inhibition [10] of the same molecule?
Answer: Active

Question: What about the inhibition [11] of the same molecule?
Answer: Active

Question: What about the inhibition [12] of the same molecule?
Answer: Active

Question: And the IC50 [13]?
Answer: 33 µM

Question: What about the IC50 [14] of the same molecule?
Answer: 44 µM

Question: And the inhibition (HeLa [15])?
Answer: inactive

Question: And the Activity (HeLa [16])?
Answer: Active

Question: What about the IC50 [17] of the same molecule?
Answer: 24 µM

Question: What about the inhibition (Rattus norvegicus [18]) of the same molecule?
Answer: Dose-dependent effect

Question: And the inhibition (Rattus norvegicus [19])?
Answer: Active

Question: What about the inhibition (Rattus norvegicus [20]) of the same molecule?
Answer: Active

Question: And the inhibition (Rattus norvegicus [21])?
Answer: Active

Question: What about the inhibition (Rattus norvegicus [22]) of the same molecule?
Answer: Active

Question: And the inhibition (Rattus norvegicus [23])?
Answer: Active

Question: And the inhibition (VSMC [24])?
Answer: inactive

Question: And the inhibition (VSMC [25])?
Answer: inactive

Question: What about the inhibition (VSMC [26]) of the same molecule?
Answer: inactive

Question: And the inhibition (Rattus norvegicus [27])?
Answer: Active

Question: What about the Activity (MCF7) of the same molecule?
Answer: inactive

Question: And the inhibition (Rattus norvegicus [28])?
Answer: Active
